Calls of active or inactive are those of the source. The rule behind the calls is not given here.
What was measured:
Staphylococcus aureus [1] = experiment: Antibacterial activity against Staphylococcus aureus T-AQ 49/YF29 at 100 ug/disk after 24 hrs by disk diffusion assay; assay type: functional; conditions: read-out: Diameter of inhibition zone
In short: (§1)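 Sterile 6 mm filter-paper disc bearing sample set in the centre of a Petri dish of 15 ml plate count agar. Overlaid with 3 ml soft nutrient agar (nutrient broth + 0.7% agar) seeded with 1% of a 16–18 h culture of the test strain. Read-out is the diameter of the growth-free zone around the disc.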

[2] = tested on: Geobacillus stearothermophilus; experiment: Bacteriostatic activity against Bacillus stearothermophilus NCA 1518 at 50 to 150 ug/ml after 4 hrs by liquid culture assay; assay type: functional, organism-based
In short: (§2)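 Wells hold brain heart infusion (200 µl) plus 50 µl inoculum at 10³–10⁵ cfu/ml, with dicranin added as the sodium salt in water (10–200 μg/ml tested). Cultures are incubated at the strain's optimal growth temperature. Duplicate 100 µl samples are taken at 0, 2, 4, 6, 8 and 24 h, diluted in tryptone salt to 10–500 bacteria/plate, plated on plate count agar, and colonies counted after 24 h.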

Bacillus cereus [3] = experiment: Antibacterial activity against Bacillus cereus NCIB 3329 at 25 ug/disk after 24 hrs by disk diffusion assay; assay type: functional; conditions: read-out: Diameter of inhibition zone; in short: as §1
Enterococcus faecalis [4] = experiment: Antibacterial activity against Streptococcus faecalis NCIB 775 at 25 ug/disk after 24 hrs by disk diffusion assay; assay type: functional; conditions: read-out: Diameter of inhibition zone
In short: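 Test material loaded onto 6 mm sterile filter-paper discs. Each disc sits at the centre of a plate of 15 ml plate count agar overlaid with 3 ml soft nutrient agar (nutrient broth + 0.7% agar) carrying 1% of a 16–18 h culture. Activity is read as the diameter of the no-growth zone around the disc.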

[5] = tested on: Geobacillus stearothermophilus; experiment: Antibacterial activity against Bacillus stearothermophilus NCA 1518 at 100 ug/disk after 24 hrs by disk diffusion assay; assay type: functional; conditions: read-out: Diameter of inhibition zone; in short: as §1
Pseudomonas putida = experiment: Antibacterial activity against Pseudomonas putida T-AQ 18/YF18 at 1 mg/disk after 24 hrs by disk diffusion assay; assay type: functional, organism-based; in short: as §1
Bacillus cereus [6] = experiment: Bactericidal activity against Bacillus cereus NCIB 3329 at 10 ug/ml by liquid culture assay; assay type: functional, organism-based; in short: as §2
[7] = tested on: Geobacillus stearothermophilus; experiment: Antibacterial activity against Bacillus stearothermophilus NCA 1518 at 25 ug/disk after 24 hrs by disk diffusion assay; assay type: functional; conditions: read-out: Diameter of inhibition zone; in short: as §1
Enterococcus faecalis [8] = experiment: Antibacterial activity against Streptococcus faecalis NCIB 775 after 24 hrs by disk diffusion assay; assay type: functional, organism-based; in short: as §1
[9] = tested on: Geobacillus stearothermophilus; experiment: Antibacterial activity against Bacillus stearothermophilus NCA 1518 at 75 ug/disk after 24 hrs by disk diffusion assay; assay type: functional; conditions: read-out: Diameter of inhibition zone; in short: as §1
Staphylococcus aureus [10] = experiment: Antibacterial activity against Staphylococcus aureus T-AQ 49/YF29 at 25 ug/disk after 24 hrs by disk diffusion assay; assay type: functional; conditions: read-out: Diameter of inhibition zone; in short: as §1
[11] = tested on: Geobacillus stearothermophilus; experiment: Antibacterial activity against Bacillus stearothermophilus NCA 1518 at 1000 ug/disk after 24 hrs by disk diffusion assay; assay type: functional; conditions: read-out: Diameter of inhibition zone; in short: as §1
Bacillus subtilis [12] = experiment: Antibacterial activity against Bacillus subtilis NCIB 3610 at 125 ug/disk after 24 hrs by disk diffusion assay; assay type: functional; conditions: read-out: Diameter of inhibition zone; in short: as §1
Enterococcus faecalis [13] = experiment: Antibacterial activity against Streptococcus faecalis NCIB 775 at 10 ug/disk after 24 hrs by disk diffusion assay; assay type: functional; conditions: read-out: Diameter of inhibition zone; in short: as §1
Staphylococcus aureus [14] = experiment: Antibacterial activity against Staphylococcus aureus T-AQ 49/YF29 at 75 ug/disk after 24 hrs by disk diffusion assay; assay type: functional; conditions: read-out: Diameter of inhibition zone; in short: as §1
Bacillus subtilis [15] = experiment: Antibacterial activity against Bacillus subtilis NCIB 3610 at 100 ug/disk after 24 hrs by disk diffusion assay; assay type: functional; conditions: read-out: Diameter of inhibition zone; in short: as §1
Bacillus cereus [16] = experiment: Antibacterial activity against Bacillus cereus NCIB 3329 at 250 ug/disk after 24 hrs by disk diffusion assay; assay type: functional; conditions: read-out: Diameter of inhibition zone; in short: as §1
[17] = tested on: Geobacillus stearothermophilus; experiment: Antibacterial activity against Bacillus stearothermophilus NCA 1518 at 500 ug/disk after 24 hrs by disk diffusion assay; assay type: functional; conditions: read-out: Diameter of inhibition zone; in short: as §1
Bacillus cereus [18] = experiment: Bactericidal activity against Bacillus cereus NCIB 3329 at 50 ug/ml by liquid culture assay; assay type: functional, organism-based; in short: as §2
Bacillus cereus [19] = experiment: Bactericidal activity against Bacillus cereus NCIB 3329 at 100 ug/ml upto 4 hrs by liquid culture assay; assay type: functional, organism-based; in short: as §2
[20] = tested on: Geobacillus stearothermophilus; experiment: Antibacterial activity against Bacillus stearothermophilus NCA 1518 at 250 ug/disk after 24 hrs by disk diffusion assay; assay type: functional; conditions: read-out: Diameter of inhibition zone; in short: as §1
Bacillus cereus [21] = experiment: Bactericidal activity against Bacillus cereus NCIB 3329 at 150 ug/ml by liquid culture assay; assay type: functional, organism-based; in short: as §2
Staphylococcus aureus [22] = experiment: Antibacterial activity against Staphylococcus aureus T-AQ 49/YF29 at 500 ug/disk after 24 hrs by disk diffusion assay; assay type: functional; conditions: read-out: Diameter of inhibition zone; in short: as §1
Bacillus subtilis [23] = experiment: Antibacterial activity against Bacillus subtilis NCIB 3610 at 25 ug/disk after 24 hrs by disk diffusion assay; assay type: functional; conditions: read-out: Diameter of inhibition zone; in short: as §1
Bacillus cereus [24] = experiment: Antibacterial activity against Bacillus cereus NCIB 3329 at 500 ug/disk after 24 hrs by disk diffusion assay; assay type: functional; conditions: read-out: Diameter of inhibition zone; in short: as §1
Bacillus subtilis [25] = experiment: Antibacterial activity against Bacillus subtilis NCIB 3610 at 500 ug/disk after 24 hrs by disk diffusion assay; assay type: functional; conditions: read-out: Diameter of inhibition zone; in short: as §1

Structure (SMILES): CC/C=C\C/C=C\C/C=C\CC#CCCCCC(=O)O [DICRANIN]
- zone of inhibition at 100 µg/disc (Staphylococcus aureus [1]): 16 mm
- Activity [2]: Active
- zone of inhibition at 25 µg/disc (Bacillus cereus [3]): 9 mm
- zone of inhibition at 25 µg/disc (Enterococcus faecalis [4]): 10 mm
- zone of inhibition at 100 µg/disc [5]: 16 mm
- Activity (Pseudomonas putida): inactive
- Activity (Bacillus cereus [6]): inactive
- zone of inhibition at 25 µg/disc [7]: 9 mm
- Activity (Enterococcus faecalis [8]): Active
- zone of inhibition at 75 µg/disc [9]: 14 mm
- zone of inhibition at 25 µg/disc (Staphylococcus aureus [10]): 0 mm
- zone of inhibition at 1000 µg/disc [11]: 35 mm
- zone of inhibition at 125 µg/disc (Bacillus subtilis [12]): 14 mm
- zone of inhibition at 10 µg/disc (Enterococcus faecalis [13]): 6 mm
- zone of inhibition at 75 µg/disc (Staphylococcus aureus [14]): 12 mm
- zone of inhibition at 100 µg/disc (Bacillus subtilis [15]): 13 mm
- zone of inhibition at 250 µg/disc (Bacillus cereus [16]): 19 mm
- zone of inhibition at 500 µg/disc [17]: 32 mm
- Activity (Bacillus cereus [18]): Active
- Activity (Bacillus cereus [19]): Active
- zone of inhibition at 250 µg/disc [20]: 26 mm
- Activity (Bacillus cereus [21]): Active
- zone of inhibition at 500 µg/disc (Staphylococcus aureus [22]): 22 mm
- zone of inhibition at 25 µg/disc (Bacillus subtilis [23]): 8 mm
- zone of inhibition at 500 µg/disc (Bacillus cereus [24]): 22 mm
- zone of inhibition at 500 µg/disc (Bacillus subtilis [25]): 19 mm
